ChEMBL document CHEMBL3046030, “Implementation of bio-fungicides and seed treatment in organic rice cv. KDML 105 farming” (2009)

Assays:
Type in all cases: functional
[1] = system: Bipolaris oryzae; test: Antifungal activity against Bipolaris oryzae assessed as mycelial growth inhibition after 96 hr by agar overlay method
Outline: (§1)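 Agar overlay method: plant extract or essential oil was mixed into PDA at 0.10, 0.25, 0.50 and 1.00% v/v. A 5 mm plug from a 7-day culture was placed upside down on each plate and incubated 96 h at 25±2°C. Colony diameter was compared with an untreated control as % inhibition = (C−T)/C×100, using four replicates averaged. IC50 was derived by regression of the concentration–response curve.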

[2] = system: Aspergillus niger; test: Antifungal activity against Aspergillus niger assessed as mycelial growth inhibition after 96 hr by agar overlay method; outline: as §1
[3] = system: Aspergillus flavus; test: Antifungal activity against Aspergillus flavus assessed as mycelial growth inhibition after 96 hr by agar overlay method; outline: as §1
[4] = system: Alternaria solani; test: Antifungal activity against Alternaria solani assessed as mycelial growth inhibition after 96 hr by agar overlay method; outline: as §1
[5] = system: Aspergillus flavus; test: Antifungal activity against Aspergillus flavus assessed as inhibition of spore germination at 0.25% after 24 hr by compound microscopy
[6] = system: Alternaria solani; test: Antifungal activity against Alternaria solani assessed as inhibition of spore germination at 0.25% after 24 hr by compound microscopy
Outline: (§2)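 Spores were raised by growing the fungus 3 days at 25±2°C in aqueous PDA, rinsing the mycelium three times in distilled water, and holding it 2 more days. The suspension was adjusted to about 10^6 cfu/mL by hemacytometer and spread on slides carrying a thin PDA layer. An open watch glass held plant extract or essential oil (0.10–1.00% v/v), or sterile water as control. Slides were sealed in moist dishes for 24 h at 25±2°C. Encysted spores were counted at x100, and % inhibition was calculated against control.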

[7] = system: Rhizoctonia solani; test: Antifungal activity against Rhizoctonia solani assessed as inhibition of spore germination at 0.10% after 24 hr by compound microscopy; outline: as §2
[8] = system: Curvularia; test: Antifungal activity against Curvularia sp. assessed as inhibition of spore germination at 0.10% after 24 hr by compound microscopy
[9] = system: Fusarium verticillioides; test: Antifungal activity against Fusarium verticillioides assessed as inhibition of spore germination at 0.10% after 24 hr by compound microscopy; outline: as §2
[10] = system: Aspergillus niger; test: Antifungal activity against Aspergillus niger assessed as inhibition of spore germination at 0.10% after 24 hr by compound microscopy
[11] = system: Aspergillus flavus; test: Antifungal activity against Aspergillus flavus assessed as inhibition of spore germination at 0.10% after 24 hr by compound microscopy
[12] = system: Alternaria solani; test: Antifungal activity against Alternaria solani assessed as inhibition of spore germination at 0.10% after 24 hr by compound microscopy; outline: as §2
[13] = system: Rhizoctonia solani; test: Antifungal activity against Rhizoctonia solani assessed as mycelial growth inhibition at 1% after 96 hr by agar overlay method
Outline: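 PDA containing plant extract or essential oil (0.10–1.00% v/v) was used for the agar overlay. A 5 mm plug from a 7-day-old R. solani culture was placed upside down, then incubated 96 h at 25±2°C. Colony diameter was measured against a simultaneous untreated control, and inhibition was calculated as [(C−T)/C]×100. Four replicates were averaged.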

[14] = system: Nigrospora; test: Antifungal activity against Nigrospora sp. assessed as mycelial growth inhibition at 1% after 96 hr by agar overlay method; outline: as §1
[15] = system: Fusarium verticillioides; test: Antifungal activity against Fusarium verticillioides assessed as mycelial growth inhibition at 1% after 96 hr by agar overlay method; outline: as §1
[16] = system: Curvularia; test: Antifungal activity against Curvularia sp. assessed as mycelial growth inhibition at 1% after 96 hr by agar overlay method; outline: as §1
[17] = system: Bipolaris oryzae; test: Antifungal activity against Bipolaris oryzae assessed as mycelial growth inhibition at 1% after 96 hr by agar overlay method; outline: as §1
[18] = system: Aspergillus niger; test: Antifungal activity against Aspergillus niger assessed as mycelial growth inhibition at 1% after 96 hr by agar overlay method; outline: as §1
[19] = system: Aspergillus flavus; test: Antifungal activity against Aspergillus flavus assessed as mycelial growth inhibition at 1% after 96 hr by agar overlay method; outline: as §1
[20] = system: Alternaria solani; test: Antifungal activity against Alternaria solani assessed as mycelial growth inhibition at 1% after 96 hr by agar overlay method; outline: as §1
[21] = system: Rhizoctonia solani; test: Antifungal activity against Rhizoctonia solani assessed as mycelial growth inhibition after 96 hr by agar overlay method
Outline: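 Agar overlay on PDA with extract or oil at 0.10, 0.25, 0.50 and 1.00% v/v. A 5 mm plug from a 7-day R. solani culture was incubated 96 h at 25±2°C, colony diameter was measured, and % inhibition versus untreated control was calculated in four replicates. IC50 was derived by regression of % inhibition against concentration.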

[22] = system: Nigrospora; test: Antifungal activity against Nigrospora sp. assessed as mycelial growth inhibition after 96 hr by agar overlay method; outline: as §1
[23] = system: Fusarium verticillioides; test: Antifungal activity against Fusarium verticillioides assessed as mycelial growth inhibition after 96 hr by agar overlay method; outline: as §1
[24] = system: Curvularia; test: Antifungal activity against Curvularia sp. assessed as mycelial growth inhibition after 96 hr by agar overlay method; outline: as §1
[25] = system: Rhizoctonia solani; test: Antifungal activity against Rhizoctonia solani assessed as inhibition of spore germination at 1% after 24 hr by compound microscopy
Outline: (§3)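 R. solani grown 3 days at 25±2°C in aqueous PDA, rinsed three times with distilled water, then held 2 days to induce spores. Suspension set to about 10^6 cfu/mL by hemacytometer and spread on a thin PDA layer on slides. Watch glass held extract/oil (0.10–1.00% v/v) or sterile water control. Moist sealed chamber, 24 h, 25±2°C; encysted spores counted at x100; % inhibition versus control.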

[26] = system: Curvularia; test: Antifungal activity against Curvularia sp. assessed as inhibition of spore germination at 1% after 24 hr by compound microscopy
[27] = system: Fusarium verticillioides; test: Antifungal activity against Fusarium verticillioides assessed as inhibition of spore germination at 1% after 24 hr by compound microscopy; outline: as §2
[28] = system: Aspergillus niger; test: Antifungal activity against Aspergillus niger assessed as inhibition of spore germination at 1% after 24 hr by compound microscopy
[29] = system: Aspergillus flavus; test: Antifungal activity against Aspergillus flavus assessed as inhibition of spore germination at 1% after 24 hr by compound microscopy
[30] = system: Alternaria solani; test: Antifungal activity against Alternaria solani assessed as inhibition of spore germination at 1% after 24 hr by compound microscopy; outline: as §2
[31] = system: Rhizoctonia solani; test: Antifungal activity against Rhizoctonia solani assessed as inhibition of spore germination at 0.5% after 24 hr by compound microscopy; outline: as §3
[32] = system: Curvularia; test: Antifungal activity against Curvularia sp. assessed as inhibition of spore germination at 0.5% after 24 hr by compound microscopy
[33] = system: Fusarium verticillioides; test: Antifungal activity against Fusarium verticillioides assessed as inhibition of spore germination at 0.5% after 24 hr by compound microscopy; outline: as §2
[34] = system: Aspergillus niger; test: Antifungal activity against Aspergillus niger assessed as inhibition of spore germination at 0.5% after 24 hr by compound microscopy
[35] = system: Aspergillus flavus; test: Antifungal activity against Aspergillus flavus assessed as inhibition of spore germination at 0.5% after 24 hr by compound microscopy
[36] = system: Alternaria solani; test: Antifungal activity against Alternaria solani assessed as inhibition of spore germination at 0.5% after 24 hr by compound microscopy; outline: as §2
[37] = system: Rhizoctonia solani; test: Antifungal activity against Rhizoctonia solani assessed as inhibition of spore germination at 0.25% after 24 hr by compound microscopy; outline: as §3
[38] = system: Curvularia; test: Antifungal activity against Curvularia sp. assessed as inhibition of spore germination at 0.25% after 24 hr by compound microscopy
[39] = system: Fusarium verticillioides; test: Antifungal activity against Fusarium verticillioides assessed as inhibition of spore germination at 0.25% after 24 hr by compound microscopy; outline: as §2
[40] = system: Aspergillus niger; test: Antifungal activity against Aspergillus niger assessed as inhibition of spore germination at 0.25% after 24 hr by compound microscopy
[41] = system: Nigrospora; test: Antifungal activity against Nigrospora sp. at 0.25%
[42] = system: Curvularia; test: Antifungal activity against Curvularia sp. at 0.25%
[43] = system: Rhizoctonia solani; test: Antifungal activity against Rhizoctonia solani at 0.25%
[44] = system: Alternaria solani; test: Antifungal activity against Alternaria solani at 1%
[45] = system: Bipolaris oryzae; test: Antifungal activity against Bipolaris oryzae at 0.25%
[46] = system: Aspergillus niger; test: Antifungal activity against Aspergillus niger at 0.25%
[47] = system: Aspergillus flavus; test: Antifungal activity against Aspergillus flavus at 0.25%
[48] = system: Alternaria solani; test: Antifungal activity against Alternaria solani at 0.25%
[49] = system: Rhizoctonia solani; test: Antifungal activity against Rhizoctonia solani at 1%
[50] = system: Colletotrichum; test: Antifungal activity against Colletotrichum sp. at 1%
[51] = system: Fusarium verticillioides; test: Antifungal activity against Fusarium verticillioides at 1%
[52] = system: Nigrospora; test: Antifungal activity against Nigrospora sp. at 1%
[53] = system: Bipolaris oryzae; test: Antifungal activity against Bipolaris oryzae at 1%
[54] = system: Curvularia; test: Antifungal activity against Curvularia sp. at 1%
[55] = system: Aspergillus niger; test: Antifungal activity against Aspergillus niger at 1%
[56] = system: Aspergillus flavus; test: Antifungal activity against Aspergillus flavus at 1%
[57] = system: Fusarium verticillioides; test: Antifungal activity against Fusarium verticillioides at 0.25%

## O=C1C2CC=CCC2C(=O)N1SC(Cl)(Cl)Cl (stereo unspecified) [CAPTAN]
[1]
  growth inhibition (GI): 1.11%
[2]
  growth inhibition (GI): 4.06%
[3]
  growth inhibition (GI): 8.13%
[4]
  growth inhibition (GI): 4.6%
[5]
  growth inhibition (GI): 100%
[6]
  growth inhibition (GI): 100%
[7]
  growth inhibition (GI): 100%
[8]
  growth inhibition (GI): 100%
[9]
  growth inhibition (GI): 100%
[10]
  growth inhibition (GI): 100%
[11]
  growth inhibition (GI): 100%
[12]
  growth inhibition (GI): 100%
[13]
  growth inhibition (GI): 17.06%
[14]
  growth inhibition (GI): 6.97%
[15]
  growth inhibition (GI): 23.39%
[16]
  growth inhibition (GI): 9.15%
[17]
  growth inhibition (GI): 21.1%
[18]
  growth inhibition (GI): 13.95%
[19]
  growth inhibition (GI): 18.02%
[20]
  growth inhibition (GI): 2.63%
[21]
  growth inhibition (GI): 13.78%
[22]
  growth inhibition (GI): 2.82%
[23]
  growth inhibition (GI): 12.28%
[24]
  growth inhibition (GI): 8.45%
[25]
  growth inhibition (GI): 100%
[26]
  growth inhibition (GI): 100%
[27]
  growth inhibition (GI): 100%
[28]
  growth inhibition (GI): 100%
[29]
  growth inhibition (GI): 100%
[30]
  growth inhibition (GI): 100%
[31]
  growth inhibition (GI): 100%
[32]
  growth inhibition (GI): 100%
[33]
  growth inhibition (GI): 100%
[34]
  growth inhibition (GI): 100%
[35]
  growth inhibition (GI): 100%
[36]
  growth inhibition (GI): 100%
[37]
  growth inhibition (GI): 100%
[38]
  growth inhibition (GI): 100%
[39]
  growth inhibition (GI): 100%
[40]
  growth inhibition (GI): 100%

## C=CCc1ccc(O)c(OC)c1 [EUGENOL]
[41]
  inhibition (INH): 50.04%
[42]
  inhibition (INH): 50.04%
[43]
  inhibition (INH): 100%
[44]
  inhibition (INH): 100%
[45]
  inhibition (INH): 86.98%
[46]
  inhibition (INH): 70.58%
[47]
  inhibition (INH): 44.22%
[48]
  inhibition (INH): 100%
[49]
  inhibition (INH): 100%
[50]
  inhibition (INH): 100%
[51]
  inhibition (INH): 100%
[52]
  inhibition (INH): 98.23%
[53]
  inhibition (INH): 100%
[54]
  inhibition (INH): 97.04%
[5]
  growth inhibition (GI): 65.6%
[6]
  growth inhibition (GI): 24.16%
[7]
  growth inhibition (GI): 93.53%
[8]
  growth inhibition (GI): 44.94%
[9]
  growth inhibition (GI): 21.88%
[10]
  growth inhibition (GI): 37.59%
[11]
  growth inhibition (GI): 54%
[12]
  growth inhibition (GI): 14.41%
[55]
  inhibition (INH): 100%
[56]
  inhibition (INH): 100%
[57]
  inhibition (INH): 100%
[25]
  growth inhibition (GI): 100%
[26]
  growth inhibition (GI): 100%
[27]
  growth inhibition (GI): 100%
[28]
  growth inhibition (GI): 100%
[29]
  growth inhibition (GI): 100%
[30]
  growth inhibition (GI): 100%
[31]
  growth inhibition (GI): 100%
[32]
  growth inhibition (GI): 100%
[33]
  growth inhibition (GI): 100%
[34]
  growth inhibition (GI): 100%
[35]
  growth inhibition (GI): 100%
[36]
  growth inhibition (GI): 65.68%
[37]
  growth inhibition (GI): 100%
[38]
  growth inhibition (GI): 85.39%
[39]
  growth inhibition (GI): 74.11%
[40]
  growth inhibition (GI): 65.6%
